# CHO parental Ca – ATP-evoked calcium signal inhibitors, parental CHO, primary screen, counter-screen for OX1R antagonist project, cell-based, fluorescence, Fluo-8 calcium dye; parental CHO-K1, ATP-induced calcium, Fluo-8 fluorescence; inhibition, % at 5.6 µM; hit rate 0.63% among 330,000;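 active means inhibition above that plate's mean sample inhibition plus 3 SD, cut at about 26% in these data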;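 further: 0% = ATP-challenged DMSO wells and 100% = DMSO wells without ATP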
#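 Assay system: parental CHO cells; Read-out basis: percent inhibition of ATP-evoked calcium rise, normalized to controls; Benchmarks: ATP and no-ATP DMSO wells; Compound dosing: single nominal dose of 5.6 µM per compound; Signal: Fluo-8 calcium dye fluorescence; Also added: ATP as calcium-mobilizing challenge; Repeats: singlicate.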
# GPR7 antagonist – GPR7 receptor antagonists, primary screen, cell-based, fluorescence, single concentration; Neuropeptides B/W receptor type 1 (Homo sapiens), P48145; GPR7-expressing cells, fluorescence antagonist assay; inhibition, % at 4.4 µM; hit rate 1.1% among 290,000; AID 1861, 2009; in the data active means inhibition above about 16%, passing the limit was not always enough;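 further: cells stimulated with the agonist NPW; 0% = agonist with vehicle and 100% = vehicle without agonist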
# Target sequence (P48145 whole entry, looked up): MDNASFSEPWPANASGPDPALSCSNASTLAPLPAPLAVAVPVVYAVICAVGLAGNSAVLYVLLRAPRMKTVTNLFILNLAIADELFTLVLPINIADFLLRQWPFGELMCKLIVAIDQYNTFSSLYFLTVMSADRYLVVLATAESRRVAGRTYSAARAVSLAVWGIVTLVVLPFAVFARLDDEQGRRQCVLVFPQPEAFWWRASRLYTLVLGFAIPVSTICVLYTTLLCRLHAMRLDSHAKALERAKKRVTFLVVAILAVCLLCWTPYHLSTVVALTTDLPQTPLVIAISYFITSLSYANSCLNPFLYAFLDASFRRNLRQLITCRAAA
# OX1R antag-1 – antagonists of human orexin 1 receptor (OX1R) | Orexin/Hypocretin receptor type 1 (Homo sapiens), O43613 | OX1R-expressing cells, FRET antagonist read-out | inhibition, % at 6.6 µM | hit rate 1.8% among 330,000; in the data active means inhibition mostly above about 38%, no sharp cut-off; inactive means mostly below about 40%;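 further: 0% = agonist challenge alone and 100% = reference antagonist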
# GalR3 antag – GalR3 antagonists in HEK293 cells, primary screen, cell-based, fluorescence readout. inhibition, % at 3 µM. Galanin receptor type 3 (Homo sapiens), O60755. hit rate 0.44% among 360,000. HEK293 GalR3-CNG cAMP membrane potential fluorescence; galR3 body fused to GalR1 C-terminus. AID 651719, 2012;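 active means inhibition above the screen-wide average plus 3 SD, cut at about 13% in these data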;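 further: forskolin and galanin both at EC90 stimulate the cells; cAMP rise reported by CNG channel membrane potential dye signal; 0% = forskolin plus galanin with DMSO and 100% = forskolin alone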
# OX1R antag-2 – OX1R (HCRTR1) antagonists, primary screen, fluorescence, CHO/OX1R cells, Fluo-8 calcium, orexin A; hit rate 0.43% among 330,000; inhibition, % at 5 µM; Orexin/Hypocretin receptor type 1 (Homo sapiens), O43613; Fluo-8 calcium fluorescence;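 active means inhibition above its plate's threshold, mean inhibition of all tested compounds on the plate plus 3 SD, cut at about 37% in these data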;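 further: 0% = orexin A challenge wells and 100% = SB-334867-A antagonist wells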
# GPR7 antag cf – GPR7 receptor antagonists, confirmation, cell-based, fluorescence, single concentration; AID 1952, 2009; GPR7-expressing cells, calcium fluorescence antagonist mode; inhibition, % at 4.4 µM; shares compounds with GPR7 antagonist; hit rate 52% among 2,400; in the data active means inhibition above about 24%;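 further: stimulated with the GPR7 agonist NPW; 0% = agonist plus vehicle and 100% = vehicle alone without agonist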
# MCHR1 antag – MCHR1 antagonists in cells, counter-screen for GPR7 antagonist project, cell-based, fluorescence, human | shares compounds with GPR7 antagonist | MCHR1-expressing cells, fluorescence antagonist assay | inhibition, % at 4.4 µM | hit rate 62% among 2,400; in the data active means inhibition above about 22%;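 further: 0% = vehicle with agonist and 100% = vehicle without agonist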
# * marks the source's active call; other numbers are inactive results; · = not tested or not shown; ! = a repeat was not active. Hits are enriched below; roughly 3.1% of the tested compounds scored in any of these assays.
SMILES,CHO parental Ca,GPR7 antagonist,OX1R antag-1,GalR3 antag,OX1R antag-2,GPR7 antag cf,MCHR1 antag
O=C(/C=C/c1ccc([N+](=O)[O-])s1)N1CCN(c2ccccc2)CC1,-3.5,26.0*,4.8,-1.3,5.1,6.1,5.0
CN(C)c1ccc(-c2nn3c(-c4ccccc4Cl)nnc3s2)cc1,6.2,24.8*,58.6*,0.7,10.6,32.7*,75.5*
Cc1ccc(Oc2ccccc2NC(=O)CN2C(=O)NC3(CCCC3)C2=O)cc1,-8.7,29.1*,11.0,0.2,-11.7,-11.2,0.8
CNS(=O)(=O)c1ccc2c3c(cccc13)C(=O)N2,·,-15.7,·,-6.7,·,·,·
CC1CCCCC1NC(=O)CN(C)S(=O)(=O)c1ccc2c(c1)CCC(=O)N2 (centres undefined),3.4,-7.8,1.5,4.1,3.8,·,·
O=C(NCc1ccccc1Cl)c1ccc(S(=O)(=O)Nc2cccc(C(F)(F)F)c2)cc1,16.9,24.3*,3.3,-3.3,21.9,32.4*,46.2*
CCOC(=O)c1c(N)sc2c(OCC)c(Br)ccc12,-20.1,24.0*,25.1,-4.2,-12.5,29.3*,27.9*
O=[N+]([O-])c1ccc(O)c(-c2cc(C(F)(F)F)nc(-c3ccccc3)n2)c1,73.7*,43.6*,-25.7,-1.6,20.7,72.2*,59.6*
CC(NC(=O)COC(=O)c1ccccc1SCC(=O)N1CCCC1)c1ccccc1 (centres undefined),-27.0,·,13.8,-3.4,-15.7,·,·
CCN(c1ccccc1)S(=O)(=O)c1ccc(Cl)c(NC(=O)c2ccc(=O)[nH]n2)c1,-10.4,·,9.4,-1.2,11.4,·,·
CC1CCC(C(C)C)C(OC(=O)Cn2c(-c3ccccc3)[n+](C)c3ccccc32)C1 (centres undefined),41.9*!,86.3*,6.6,0.8,25.2,91.8*,82.6*
C#CC(CO)N(CCN(Cc1ccccc1)C(C#C)CO)Cc1ccccc1 (centres undefined),-21.7,·,15.1,-5.3,-28.6,·,13.6
CC1CCN(C(=S)Nc2ccc(SC(F)F)cc2)CC1,4.0,3.0,2.3,-6.8,-6.1,·,·
COc1ccc(C(=O)NCCc2c[nH]c3ccccc23)cc1OC,0.8,10.4,30.6,-4.8,-1.1,·,·
CN(C)C(=O)c1ccc(-c2cc3onc(-c4ccccc4)c3c(=O)n2C)cc1,-12.0,·,10.5,-7.7,-13.2,·,·
O=S1(=O)CC2NC(=S)N(c3cccc(Br)c3)C2C1 (centres undefined),-3.5,-1.2,-0.4,-1.7,-5.8,·,·
CN1CCN(c2nc(-c3ccc(Cl)cc3)nc3ccccc23)CC1,·,53.0*,·,-13.9,·,41.0*,35.8*
Cc1ccccc1CN1C[C@@H]2C[C@@H](c3cn[nH]c3-c3ccc(F)cc3)N3CCC[C@@]23C1=O,-15.2,·,18.6,-8.7,-23.8,·,13.5
Cn1c2ccccc2c2ncn(Cc3ccc(F)cc3)c(=O)c21,-22.5,-10.7,5.9,-1.1,-29.4,·,·
Fc1ccccc1NC(=S)NCc1ccc2c(c1)OCO2,-7.9,31.2*,12.4,-2.5,0.1,19.4,6.5
Cc1cc(OC(F)F)ccc1NC(=S)NC1CCCC1,·,-7.5,·,-4.9,·,·,·
Cc1ccc(-c2noc(CCC(=O)NC3CCCC3)n2)cc1,-8.0,-1.1,4.7,-6.6,-6.3,·,·
C=CCOc1ccc(CN(C)CC(=O)Nc2ccc3c(c2)CCC3)cc1,-10.8,24.0*,11.1,-5.2,-34.1,1.2,33.0*
CC(C)C(c1nnnn1Cc1ccc(F)cc1)N1CCN(Cc2ccc3c(c2)OCO3)CC1 (centres undefined),-19.6,26.7*,11.8,-2.4,-27.4,5.9,24.9*
Cc1ccc(OCC(=O)N/N=C\c2ccc(O)c([N+](=O)[O-])c2)c([N+](=O)[O-])c1,-0.8,-2.0,32.7,-4.0,-20.8,·,·
NCCCC[C@@H]1NC(=O)[C@H](CCC(=O)O)NC(=O)c2cc([N+](=O)[O-])cc(I)c2SC[C@@H](C(=O)NCC(N)=O)NC1=O,0.9,-10.4,42.0,1.7,-3.1,·,·

# Screening data deposited in PubChem BioAssay by The Scripps Research Institute Molecular Screening Center.
